Biological target: T1, Prostaglandin G/H synthase 1 (Mus musculus, UniProt P22437)
T1 sequence (P22437 whole entry): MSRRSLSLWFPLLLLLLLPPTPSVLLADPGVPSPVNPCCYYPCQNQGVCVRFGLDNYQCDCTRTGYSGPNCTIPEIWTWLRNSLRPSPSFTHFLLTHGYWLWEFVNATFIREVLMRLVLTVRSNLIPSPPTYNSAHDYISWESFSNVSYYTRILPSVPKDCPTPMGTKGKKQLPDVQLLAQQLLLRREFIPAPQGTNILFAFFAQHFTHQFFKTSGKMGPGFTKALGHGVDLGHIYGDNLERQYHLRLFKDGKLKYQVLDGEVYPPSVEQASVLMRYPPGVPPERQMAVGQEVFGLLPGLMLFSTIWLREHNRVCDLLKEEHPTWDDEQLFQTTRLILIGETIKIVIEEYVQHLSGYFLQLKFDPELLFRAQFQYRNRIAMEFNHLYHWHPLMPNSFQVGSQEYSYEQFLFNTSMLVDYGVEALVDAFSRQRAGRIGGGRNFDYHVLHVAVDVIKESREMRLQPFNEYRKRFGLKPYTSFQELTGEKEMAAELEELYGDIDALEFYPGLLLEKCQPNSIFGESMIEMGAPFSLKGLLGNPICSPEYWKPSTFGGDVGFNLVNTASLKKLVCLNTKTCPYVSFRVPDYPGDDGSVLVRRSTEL
Experiment: In vitro inhibitory activity against prostaglandin G/H synthase 1 using mouse peritoneal macrophage method
Procedure, shortened: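 Freshly harvested mouse peritoneal macrophages were the enzyme source. Cells were preincubated 10 min at 37 °C with inhibitor in DMSO, then stimulated with calcium ionophore A23187 for 10 min. The reaction was stopped with indomethacin in 0.1% BSA buffer and centrifuged, and supernatant TXB₂ was measured by ELISA.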

## CC1(C)OC(c2ccc(S(N)(=O)=O)cc2)=C(c2ccco2)C1=O
  IC50: > 29.9 µM
